Only some compounds are listed: those with a hit (about 3.6% of all), similar ones and a draw of the others.
GRIN3A LBD mod – NR3A (human) ligand-binding domain modulation | NR3A LBD differential scanning fluorimetry, Tm shift; 0% = protein alone, 100% = glycine-bound protein | AID 1259313 | Tm shift relative to glycine control, % at 25 µM | 340,000 compounds, 2.5% hits;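 active = melting temperature shift of at least 10% of the positive control shift, at one fixed dose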
EBNA-1 inh – blocks EBNA-1 binding to DNA | AID 1950 | 300,000 compounds, 0.34% hits | EBNA-1 DNA binding, fluorescence polarization | inhibition, % at 14.8 µM; in the data active = inhibition above about 28%
ZTA counter – ZTA (EBV) inhibition in EBNA-1 counter-screen; inhibition, % at 11 µM; AID 2234; 320,000 compounds, 0.15% hits; P03206; ZTA-DNA binding, fluorescence polarization; in the data active = inhibition above about 33%
Target sequence (P03206 whole entry, looked up): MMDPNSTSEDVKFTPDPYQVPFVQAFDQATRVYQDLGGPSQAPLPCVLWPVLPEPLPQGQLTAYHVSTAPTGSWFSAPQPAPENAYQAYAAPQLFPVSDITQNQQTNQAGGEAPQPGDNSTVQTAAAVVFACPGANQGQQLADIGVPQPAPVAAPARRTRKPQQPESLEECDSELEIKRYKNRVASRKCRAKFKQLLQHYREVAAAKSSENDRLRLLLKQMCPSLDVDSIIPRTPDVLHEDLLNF
NS3 helicase inh – HCV NS3 helicase inhibition; 290,000 compounds, 0.56% hits; inhibition, % at 10.9 µM; NS3 helicase DNA unwinding, Cy5 molecular beacon fluorescence; AID 1800;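 active = inhibition above the mean of all tested compounds plus 3 SD, set per campaign, cut at about 35% in these data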;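 note: 0% = DMSO wells and 100% = thioflavine S control wells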
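Compound dosing – single dose, 10.9 µM nominal final, DMSO 0.8% final · System – NS3 helicase fragment of HCV · Buffer or medium – MOPS pH 6.5, MgCl2, DTT, Tween20, BSA · Signal – Cy5 beacon fluorescence read at start and 1 h · Also added – annealed dual-labelled DNA beacon duplex, ATP-started · Schedule – 1 h at 25 °C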
FID counter – fluorescent intercalator displacement, NS3 helicase counter-screen | DNA fluorescent intercalator displacement, fluorescence | inhibition, % at 7.9 µM | 290,000 compounds, 0.17% hits | AID 1845; in the data active = inhibition above about 37%;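 note: 0% = vehicle and 100% = reference compound; higher means more ethidium bromide displaced from hairpin DNA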
FGF22 binding-1 – shifts melting point of recombinant human FGF22; Q9HCT0; activity (Tm shift, normalised), % at 9.99 µM; 340,000 compounds, 1.5% hits; recombinant FGF22 thermal shift, SYPRO orange fluorescence; percent of sucrose octasulfate shift, DMSO zero; AID 651658;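 active = mean Tm shift, scaled 0 neutral to 100 positive control, at about 1.3% or above, every replicate too, limit read from the data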
Target sequence (Q9HCT0 whole entry, looked up): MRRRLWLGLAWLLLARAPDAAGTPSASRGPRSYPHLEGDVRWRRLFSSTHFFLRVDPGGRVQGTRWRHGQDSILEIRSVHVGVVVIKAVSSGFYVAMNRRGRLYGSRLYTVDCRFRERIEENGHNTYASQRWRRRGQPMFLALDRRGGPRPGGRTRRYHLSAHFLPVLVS
FGF22 binding-2 – binds human FGF22 shifting its melting temperature; recombinant FGF22 thermal shift, SYPRO orange fluorescence; AID 720646; shares compounds with FGF22 binding-1; 1,000 compounds, 2% hits; thermal shift activity, °C (ΔTm) at 38 µM;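 active = fitted rise in melting shift crosses a set limit at or below the top valid dose tested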
FGF22 TSA DP – binds human FGF22 shifting its melting temperature; shares compounds with FGF22 binding-1; Thermal shift assay, SYPRO orange, melting temperature shift; Tm shift (activity), % at 38 µM; 50 tested, under 10 active;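 active = compounds whose fitted dose curve of melting temperature shift rises past a set threshold within the tested doses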
SYPRO no-protein – counter-screen for FGF22 binders: compound-only thermal shift, no protein; compound-only SYPRO orange thermal shift counter-screen; AID 743019; shares compounds with FGF22 binding-1; 1,000 compounds, 2% hits; AC50, µM (highest dose often 38 µM);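 active = rising signal whose fitted curve reaches the 0.54 level within the top valid dose, showing a melting point, actives reach about 13 µM in these data; inactive = the rest, including activity in the opposite direction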; note: value is where the raw curve crosses a fixed level and not half-maximal
* = called active by the depositor; ! = a repeat was not active; [ ] = dose if it differs, or a comment.

For O=C(O)c1ccc(N2C(=O)CC(SC(=NCc3ccc4c(c3)OCO4)Nc3ccccc3)C2=O)cc1 (configuration not stated) the results were GRIN3A LBD mod -2, EBNA-1 inh -3, ZTA counter 15, NS3 helicase inh -4, FID counter -23 and FGF22 binding-1 0.
Screening COCC(=O)Nc1ccc2c(c1)[C@@H]1C[C@@H](CC(=O)NCc3ccccn3)O[C@@H](CO)[C@@H]1O2 returned FGF22 binding-1 1.3*, FGF22 binding-2 0.018[42 µM] and SYPRO no-protein inactive.
`N#Cc1c(-c2ccccc2)c(-c2ccccc2)nn(CC(=O)NNC(=O)Nc2ccccc2)c1=O` gave GRIN3A LBD mod -1, EBNA-1 inh -20, ZTA counter -11, NS3 helicase inh 1 and FID counter -10.
Screening OC[C@@H]1[C@H](c2ccc(-c3cccnc3)cc2)[C@@H]2CN(Cc3ccccn3)CCCCN12 returned FGF22 binding-1 1.4*, FGF22 binding-2 0.018 and SYPRO no-protein inactive.
NS(=O)(=O)c1ccc(N/C=C/C(=O)c2ccc(Br)cc2)cc1 was read as GRIN3A LBD mod -3, EBNA-1 inh 15, ZTA counter 3, NS3 helicase inh 13, FID counter -7 and FGF22 binding-1 0.
`COc1ccc(NC(=O)N(C)C[C@@H]2Oc3ccc(NC(=O)NC(C)C)cc3CC(=O)N([C@H](C)CO)C[C@@H]2C)cc1` gave GRIN3A LBD mod -5, FGF22 binding-1 15*!, FGF22 binding-2 0.077 and SYPRO no-protein inactive.
Screening O=C(CCCOc1ccc(Cl)cc1Cl)N/N=C/c1ccccc1 returned GRIN3A LBD mod 2, EBNA-1 inh -2, ZTA counter 10, NS3 helicase inh -13, FID counter -5 and FGF22 binding-1 0.
Screening CCOc1ccc(C2OC(=O)Cc3cc(OC)c(OC)cc32)cc1 (configuration not stated) returned EBNA-1 inh 11, ZTA counter 4, NS3 helicase inh -20, FID counter -11, FGF22 binding-1 14*, FGF22 binding-2 0.097 and SYPRO no-protein inactive.
For CC(=O)N1[C@@H](CO)[C@@H]2c3ccccc3N(C(=O)c3ccc(F)cc3)C[C@@H]21 the results were FGF22 binding-1 1.8*, FGF22 binding-2 0.11 and SYPRO no-protein inactive.
COCC(=O)N1CC(=O)N2[C@H](CO)[C@H](c3ccc(Br)cc3)[C@H]2C1 was read as FGF22 binding-1 1.6*, FGF22 binding-2 0.074 and SYPRO no-protein inactive.
For CC(C)C#Cc1cnc2c(c1)C(=O)N([C@@H](C)CO)C[C@@H](C)[C@H](CN(C)C(=O)c1cnccn1)O2 the results were FGF22 binding-1 1.3*, FGF22 binding-2 0.028 and SYPRO no-protein inactive.
For Cc1nc2ccc(NS(=O)(=O)c3ccccc3Cl)cc2s1 the results were GRIN3A LBD mod -1, ZTA counter -3 and FGF22 binding-1 0.
Screening COc1ccc2c3c(n(C)c2c1)[C@H](CO)N(Cc1ccccc1Cl)CC31CCN(C(=O)CC2CC2)CC1 returned FGF22 binding-1 0.
O=C(C[C@@H]1CC[C@H]2[C@@H](COC[C@@H](O)CN2S(=O)(=O)c2ccc(Oc3ccccc3)cc2)O1)Nc1ccccc1 was read as FGF22 binding-1 0.
For C[C@@H]1CN([C@@H](C)CO)C(=O)CCCn2nncc2CO[C@@H]1CN(C)S(=O)(=O)c1ccc(F)cc1 the results were FGF22 binding-1 1.3*!, FGF22 binding-2 0.058[42 µM] and SYPRO no-protein inactive.
O=C(c1cc(C(=O)N2CCOCC2)c2nc3ccccc3n2c1)c1cc(Cl)cc(Cl)c1O was read as GRIN3A LBD mod -8, EBNA-1 inh 4, ZTA counter 12, NS3 helicase inh 25, FID counter -50 and FGF22 binding-1 1.
`O=C(CCN1CCCCC1)N[C@@H]1C=C[C@H](CC(=O)N2CCC(Cc3ccccc3)CC2)O[C@H]1CO` gave FGF22 binding-1 0.
CC1CN(C(=O)C(C)N2CCN(c3ccccc3Cl)CC2)CC(C)O1 (configuration not stated) was read as GRIN3A LBD mod 0, EBNA-1 inh -12, ZTA counter 0, NS3 helicase inh -7, FID counter -7, FGF22 binding-1 17*, FGF22 binding-2 -0.014 and SYPRO no-protein inactive.
`COc1ccc(/C=N/N2C(C)CCCC2C)cc1OC` (configuration not stated) gave GRIN3A LBD mod 1, EBNA-1 inh 8, ZTA counter 4, NS3 helicase inh 12, FID counter -7, FGF22 binding-1 38*, FGF22 binding-2 -0.091 and SYPRO no-protein inactive.
`CC(C)NC(=O)Nc1ccc2c(c1)C(=O)N([C@H](C)CO)C[C@H](C)[C@@H](CN(C)C(=O)c1ccccc1)OCCCC[C@@H](C)O2` gave FGF22 binding-1 0.
COc1ccc(C(=O)N2C[C@H]3[C@@H](c4ccccc42)[C@@H](CO)N3C(=O)c2ccc(F)cc2)cc1 was read as FGF22 binding-1 1.8*, FGF22 binding-2 0.061[42 µM] and SYPRO no-protein inactive.
COc1ccc(NC(=O)N[C@H]2CC[C@@H](CCn3cc(-c4ccc(OC)cc4)nn3)O[C@@H]2CO)cc1 was read as FGF22 binding-1 1.3*, FGF22 binding-2 0.11[42 µM] and SYPRO no-protein inactive.
`O=C(Nc1nnc(S(=O)(=O)N2CCCCCC2)s1)c1ccccc1Br` gave GRIN3A LBD mod -5, EBNA-1 inh 5, ZTA counter 4, NS3 helicase inh 0, FID counter -29 and FGF22 binding-1 0.
Screening O=C(NCC1CCOCC1)c1ccc2nc(Cc3cccc(Cl)c3)oc2c1 returned GRIN3A LBD mod -2, EBNA-1 inh -8, ZTA counter -4, NS3 helicase inh -9, FID counter -34, FGF22 binding-1 1.4*, FGF22 binding-2 0.33 and SYPRO no-protein inactive.
`C[C@@H]1CCCCO[C@@H](CN(C)Cc2ccc(C(F)(F)F)cc2)[C@H](C)CN([C@@H](C)CO)C(=O)c2cc(NS(=O)(=O)c3ccc(Cl)cc3)ccc2O1` gave FGF22 binding-1 0.
